# Source: ChEMBL document CHEMBL1149562, “Identification and optimization of novel 1,3,4-oxadiazole EP1 receptor antagonists” (Bioorg Med Chem Lett, 2007)
# pIC50, pKi: −log10 of the molar value.
# Tests used:
# [1] = biological target: T1, Prostaglandin E2 receptor EP1 subtype (Homo sapiens, UniProt P34995); assay: Displacement of [3H]PGE2 from human recombinant EP1 receptor expressed in CHO cell membrane; assay type: cell membranes; conditions: for IC50: read-out: Log IC50 (converted); for pIC50: read-out: IC50
# T1 sequence (P34995 whole entry): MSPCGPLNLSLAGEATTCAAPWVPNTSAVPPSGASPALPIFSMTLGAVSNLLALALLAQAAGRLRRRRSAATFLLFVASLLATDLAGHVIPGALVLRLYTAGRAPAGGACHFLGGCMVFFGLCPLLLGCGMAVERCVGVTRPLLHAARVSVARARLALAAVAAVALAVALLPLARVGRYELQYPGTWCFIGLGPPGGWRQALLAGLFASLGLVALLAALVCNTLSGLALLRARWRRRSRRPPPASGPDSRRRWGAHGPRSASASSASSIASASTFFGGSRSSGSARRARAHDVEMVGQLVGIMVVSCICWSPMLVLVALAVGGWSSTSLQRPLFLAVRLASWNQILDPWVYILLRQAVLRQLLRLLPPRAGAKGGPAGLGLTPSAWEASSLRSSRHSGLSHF
# In short: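 Radioligand binding using [3H]-PGE2 on membranes of CHO cells expressing recombinant human EP1 receptor; affinity expressed as pIC50. Values are means of at least three experiments.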
# [2] = biological target: T1, Prostaglandin E2 receptor EP1 subtype; assay: Antagonist activity at human recombinant EP1 receptor expressed in CHO cells assessed as inhibition of PGE2-induced calcium mobilization by FLIPR; assay type: functional, cell-based
# In short: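 Functional antagonism in CHO cells expressing recombinant human EP1 receptor; blockade of PGE2-driven intracellular Ca2+ mobilization read by FLIPR, reported as pKi. Values are means of at least three experiments, with some from two.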
SMILES,IC50 [1],pKi [2],pIC50 [1]
Cc1ccc(S(=O)(=O)N(CC(=O)NCCc2ccc(Cl)cc2)c2ccccc2C)cc1,251 nM,–,–
CCc1ccccc1N(Cc1nnc(Cc2ccccc2)o1)S(=O)(=O)c1ccc(C)cc1,1000 nM,6.40,–
CCc1ccccc1N(Cc1nnc(Cc2ccc(OC)cc2)o1)S(=O)(=O)c1ccc(C)cc1,–,6.20,6.90
COc1ccc(Cc2nnc(CN(c3cccc(C(F)(F)F)c3C)S(=O)(=O)c3ccc(C)cc3)o2)cc1,63.1 nM,6.40,–
Cc1ccc(S(=O)(=O)N(Cc2nnc(Cc3ccccc3Cl)o2)c2cccc(Cl)c2C)cc1,79.4 nM,6.40,–
Cc1ccc(S(=O)(=O)N(Cc2nnc(Cc3cccc(Cl)c3)o2)c2cccc(Cl)c2C)cc1,158 nM,5.70,–
Cc1ccc(S(=O)(=O)N(Cc2nnc(Cc3c(Cl)cccc3Cl)o2)c2cccc(Cl)c2C)cc1,63.1 nM,6.30,–
Cc1ccc(S(=O)(=O)N(Cc2nnc(Cc3ccc(Cl)cc3Cl)o2)c2cccc(Cl)c2C)cc1,63.1 nM,6.00,–
CCc1ccccc1N(Cc1nnc(CNc2ccc(OC)cc2)o1)S(=O)(=O)c1ccc(C)cc1,501 nM,6.10,–
Cc1ccc(S(=O)(=O)N(Cc2nnc(Cc3ccccc3F)o2)c2cccc(Cl)c2C)cc1,501 nM,6.20,–
CCc1ccccc1N(CC(=O)NCc1ccc(OC)cc1)S(=O)(=O)c1ccc(C)cc1,–,–,7.60
CCc1ccccc1N(CC(=O)NCCc1ccc(OC)c(OC)c1)S(=O)(=O)c1ccc(C)cc1,7.94 nM,–,–
CCc1ccccc1N(CC(=O)OCc1ccc(OC)cc1)S(=O)(=O)c1ccc(C)cc1,–,–,7.20
Cc1ccc(S(=O)(=O)N(Cc2nnc(Cc3ccc(F)cc3)o2)c2cccc(Cl)c2C)cc1,200 nM,6.30,–
Cc1ccc(S(=O)(=O)N(Cc2nnc(Cc3cccc(F)c3)o2)c2cccc(Cl)c2C)cc1,316 nM,6.30,–
CCc1ccccc1N(Cc1nnc(Cc2ccc(Cl)cc2)o1)S(=O)(=O)c1ccc(C)cc1,398 nM,6.50,–

# Continued, values first:
IC50 [1],pKi [2],pIC50 [1],SMILES
3.98 nM,7.30,–,CCOc1ccc(Cc2nnc(CN(c3cccc(Cl)c3C)S(=O)(=O)c3ccc(C)cc3)o2)cc1
126 nM,7.40,–,CCOc1ccc(Cc2nnc(CN(c3ccccc3CC)S(=O)(=O)c3ccc(C)cc3)o2)cc1
50.1 nM,6.80,–,Cc1ccc(S(=O)(=O)N(Cc2nnc(Cc3ccc(C(F)(F)F)cc3)o2)c2cccc(Cl)c2C)cc1
7.94 nM,7.20,–,COc1ccc(Nc2nnc(CN(c3cccc(Cl)c3Cl)S(=O)(=O)c3ccc(C(F)(F)F)cc3)o2)cc1
20 nM,7.20,–,COc1ccc(Cc2nnc(CN(c3cccc(Cl)c3Cl)S(=O)(=O)c3ccc(Cl)cc3)o2)cc1
25.1 nM,6.90,–,CCc1ccccc1N(Cc1nnc(COc2ccc(OC)cc2)o1)S(=O)(=O)c1ccc(C)cc1
2.51 nM,8.20,–,CCOc1ccc(Cc2nnc(CN(c3cccc(Cl)c3Cl)S(=O)(=O)c3ccc(C(F)(F)F)cc3)o2)cc1
20 nM,7.10,–,COc1ccc(NCc2nnc(CN(c3cccc(Cl)c3C)S(=O)(=O)c3ccc(C)cc3)o2)cc1
31.6 nM,7.10,–,COc1ccc(Nc2nnc(CN(c3cccc(Cl)c3C)S(=O)(=O)c3ccc(C)cc3)o2)cc1
> 1000 nM,7.00,–,CCc1ccccc1N(Cc1nnc(Oc2ccc(OC)cc2)o1)S(=O)(=O)c1ccc(C)cc1
39.8 nM,7.30,–,COc1ccc(Nc2nnc(CN(c3cccc(Cl)c3Cl)S(=O)(=O)c3ccc(C)cc3)o2)cc1
6.31 nM,7.40,–,COc1ccc(Cc2nnc(CN(c3cccc(Cl)c3C)S(=O)(=O)c3ccc(C)cc3)o2)cc1
7.94 nM,7.40,–,COc1ccc(Cc2nnc(CN(c3cccc(Cl)c3Cl)S(=O)(=O)c3ccc(C)cc3)o2)cc1
12.6 nM,7.70,–,Cc1ccc(S(=O)(=O)N(Cc2nnc(Cc3ccc(N(C)C)cc3)o2)c2cccc(Cl)c2C)cc1
6.31 nM,7.50,–,CCOc1ccc(Cc2nnc(CN(c3cccc(Cl)c3Cl)S(=O)(=O)c3ccc(C)cc3)o2)cc1
